Test results published in paper PMC6217529 (ACS Omega, 2018).
Entries after “also recorded” stand apart in the source; their conditions may differ.

Key:
mice [1] = assay: Edema inducing activity in mice foot pads; assay type: in vivo; conditions: up to 100 μg
platelets (PRP) = assay: Epinephrine-induced platelet aggregation in PRP; assay type: cell-based, human; conditions: agonist epinephrine
How it was run: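 Platelet-rich plasma (PRP) and platelet-poor plasma (PPP) were prepared from fresh blood of healthy human donors, and PRP was adjusted with PPP to 3.1 × 10^8 platelets/mL at 37 °C. PRP was pre-incubated with test compound (10, 20 or 30 μg) in a 0.25 mL reaction volume. Aggregation was started with 5 μM epinephrine and traced on a dual-channel optical lumi-aggregometer. Inhibition % was plotted against dose, from three independent experiments.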

mice [2] = assay: Hemorrhagic activity in mice, intradermal; assay type: in vivo; conditions: up to 100 μg

Row | hemorrhage in experimental mice (in words) (mice [2]) | Structure (SMILES) | edema in experimental mice (in words) (mice [1]) | ability to inhibit epinephrine-induced platelet aggregation (in words) (platelets (PRP))
1 | anti-hemorrhagic | Cn1c(-c2ccc(Br)s2)nc2cc(-c3nnc(-c4cc(-c5ccc(Cl)cc5Cl)nc5ccccc45)o3)ccc21 [8d, 2-(2-(5-Bromothiophen-2-yl)-1-methyl-1H-benzo[d]imidazol-5-yl)-5-(2-(2,4-dichlorophenyl)quinolin-4-yl)-1,3,4-oxadiazole] | anti-edema; also recorded: active in preventing hemorrhage and edema | but not the 8d sample
2 | anti-hemorrhagic | Cn1c(-c2ccc(Br)s2)nc2cc(-c3nnc(-c4cc(-c5cc(F)cc(F)c5)nc5ccccc45)o3)ccc21 [8a, 2-(2-(5-Bromothiophen-2-yl)-1-methyl-1H-benzo[d]imidazol-5-yl)-5-(2-(3,5-difluorophenyl)quinolin-4-yl)-1,3,4-oxadiazole] | anti-edema; also recorded: active in preventing hemorrhage and edema | able to inhibit the epinephrine-induced platelet aggregation
